These entries were drawn from the full list.
PGC1a Ac signal: compounds raising PGC1a acetylation signal, primary screen, PGC1a modulator project, cell-based, U2OS, AlphaScreen, signal-increasing mode; activation, % at 15.6 µM; AID 651723, 2012; overnight; hit rate 0.21% among 350,000;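 active = every replicate reaching activation of at least 50%, whatever the mean replicate activation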;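 note: hits raise the AlphaScreen acetylation signal above neutral controls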
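detection = AlphaScreen lysate read | assay system = U2OS cells expressing flag-PGC1a plus GCN5 | input = 7000 cells/well | dosing = one concentration | times = compound overnight at 37 °C, each detection step 1 h RT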
An asterisk follows results filed as active.

SMILES	PGC1a Ac signal
COc1ccccc1-c1ccc([C@@H]2[C@H](CO)N(C(C)=O)C23CN(C(C)=O)C3)cc1	-58.2
COC(=O)c1cccc(NC(=O)CSc2nc3cccnc3n2C)c1	-52.7
O=[N+]([O-])c1ccc(/C=N/n2c(CO)nc3ccccc32)s1	52.7*
CN(C)C(=O)c1ccc(-c2ccc([C@@H]3[C@H]4CN(C(=O)CC5CC5)CC(=O)N4[C@H]3CO)cc2)cc1	-47.4
OC[C@@H]1[C@H](c2ccc(/C=C/c3ccccc3)cc2)[C@H]2CN(CCC(F)(F)F)CCCCN12	66.8*
CN(c1ncnc(N)c1[N+](=O)[O-])C1CCS(=O)(=O)C1 (stereo unspecified)	-58.3
Cc1ccc(S(=O)(=O)N(CC2CO2)c2ccccc2[N+](=O)[O-])cc1 (stereo unspecified)	-79.1
OCC1(Cc2ccc(F)cc2F)CCCN(Cc2ccc(Cl)cc2)C1 (stereo unspecified)	-46.1
CCOc1ccc(Nc2nc(NCc3ccco3)nc(N)c2[N+](=O)[O-])cc1	-72.4
CCn1cc([N+](=O)[O-])c(C(=O)NCc2ccc3c(c2)OCO3)n1	-42.5
Cc1ccc(CNC(=O)c2ccc(CS(=O)(=O)c3ccccc3)o2)cc1	-43.9
Cc1cccc(-c2ccc(C3[C@@H]4CN(C(=O)C5CCCCC5)C[C@H]3N4)cc2)c1 (stereo partly specified)	74.0*
COc1ccccc1C(=O)/C=C/c1ccc(N2CCCCC2)c([N+](=O)[O-])c1	187.3*
COc1ccc(C#Cc2c(-c3ccccc3)n(-c3ccccc3)c3ccc(CO)cc23)cc1	70.8*
C[C@@H]1CN([C@@H](C)CO)S(=O)(=O)c2ccc(-c3ccc(C#N)cc3)cc2O[C@H]1CN(C)C(=O)CN(C)C	-40.8
O=C1CSC(=Nc2ccc(Cl)cc2)N1Cc1ccco1	-46.8
O=C(CN(Cc1ccc2c(c1)OCO2)C(=O)CNS(=O)(=O)c1ccccc1)NCc1ccco1	-45.7
O=C(O)c1cc(N2CCCCC2)ccn1	-47.7
CN1CCN(/N=C/c2ccc(OCc3ccccc3)cc2)CC1	-41.1
Cc1noc(C)c1NC(=O)Nc1ccc2c(c1)C(=O)N([C@H](C)CO)C[C@@H](C)[C@@H](CN(C)S(=O)(=O)c1ccc(F)cc1)OCCCC[C@@H](C)O2	-42.2
O=C(CCN1C(=O)/C(=C/c2ccccc2)SC1=S)NCCCN1CCOCC1	-56.4
COc1ccc(CC2=CC(=O)c3ccccc3C2=O)cc1	128.3*
O=C(Nc1ccc(N2CCN(Cc3ccccc3F)CC2)cc1)c1ccc([N+](=O)[O-])o1	-72.7
Cc1noc(C)c1NC(=O)N(C)C[C@@H]1Oc2c(NS(=O)(=O)c3cn(C)cn3)cccc2C(=O)N([C@@H](C)CO)C[C@@H]1C	-54.0
CCOC(=O)N1CCN(C(=O)c2cc(S(=O)(=O)N3CCCC3)cn2C)CC1	73.7*
SMILES	PGC1a Ac signal
COc1ccc(OC)c(Nc2ccc(C(=O)O)cc2[N+](=O)[O-])c1	-42.4
COc1cccc(C(=O)CSc2nnc(CNS(=O)(=O)c3ccc(C)cc3)n2C)c1	-88.6
Cc1ccc(NC(=O)c2ccc(NCC3CCCO3)c([N+](=O)[O-])c2)cc1Cl (stereo unspecified)	-43.3
C[C@@H]1CN([C@@H](C)CO)C(=O)c2cc(C#CC3CCCC3)cnc2O[C@H]1CN(C)C(=O)Nc1ccccc1	-44.6
C=CCN1C(=O)N(/C=C/C)c2cccc3cccc1c23	59.6*
Fc1ccc(/C=N/N2CCCCC2)c(F)c1	-65.9
C=CCn1cccc(/C=C/C(=O)c2ccc(C(C)(C)C)cc2)c1=S	-52.6
CC(C)Cn1cnc2c(N)nc3ccccc3c21	-42.3
On1onc2c3cc(-c4ccccc4)nc3ccc21	620.5*
Cc1ccc(CC(=O)N2CCN(c3ccc([N+](=O)[O-])cc3)CC2)cc1	112.8*
CC1CCCCC1NC(=O)C1CCN(C(=O)NC2CCCCC2)CC1 (stereo unspecified)	-51.2
C[C@H](CO)N1C[C@H](C)[C@@H](CN(C)C(=O)Nc2ccc(F)cc2)Oc2ncc(C#CC3CC3)cc2C1=O	-46.5
O=C(Nc1ccc(C(F)(F)F)cc1)N1C[C@@H]2N[C@H](C1)C2c1ccc(-c2cccc(F)c2)cc1 (stereo partly specified)	-62.5
Cc1noc(C)c1NC(=O)Nc1ccc2c(c1)C(=O)N([C@@H](C)CO)C[C@@H](C)[C@@H](CN(C)CC1CCCCC1)OCCCC[C@H](C)O2	-55.2
Cc1ccc(S(=O)(=O)N2CCCCC2C(=O)O)cc1 (stereo unspecified)	-40.8
Cc1[nH]nc2ncc(C(=O)c3ccccc3O)cc12	-44.5
CC(C)(CO)CNc1ccn2nccc2n1	-43.4

Screening results from PubChem.
